Measured values of several laboratories.
ST14: Suppressor of tumorigenicity 14 protein (ST14, Homo sapiens, UniProt Q9Y5Y6)
CDK2 with cyclin A2: Cyclin-dependent kinase 2, with cyclin A2 (CDK2, Homo sapiens, UniProt P24941)

SMILES | target | test | setting | endpoint | result
CC(C)(C)c1ccc(C[C@H](NC(=O)[C@H](Cc2cscn2)NC(=O)CCc2ccccc2)C(=O)N[C@@H](CCCNC(=N)N)C(=O)c2nc3ccccc3s2)cc1 | ST14 | enzyme activity, inhibitor | 0.1 µM | remaining activity | 80%
CNC(=O)c1cc(Oc2ccc(NC(=O)Nc3ccc(Cl)c(C(F)(F)F)c3)cc2)ccn1 | CDK2 with cyclin A2 | enzyme activity, inhibitor | 200 pM | inhibition | 12.3%
N=C(N)NCCC[C@H](NC(=O)[C@@H](NC(=O)[C@H](Cc1cscn1)NC(=O)CCc1ccccc1)C1CCCCC1)C(=O)c1nc2ccccc2s1 | ST14 | enzyme activity, inhibitor | 0.1 µM | remaining activity | 32%
CNc1ncc2c(/C=C/C(=O)N3CCC(OC)CC3)nn(Cc3cccc(C(F)(F)F)c3)c2n1 | Tyrosine-protein kinase ZAP-70 (ZAP70, Homo sapiens, UniProt P43403) | enzyme activity, inhibitor, radiometric | 1 µM | remaining activity | 95%
Cc1cc([C@@H](C)Nc2ccccc2C(=O)O)c2nc(N3CCC(F)(F)CC3)c(C#N)c(=O)n2c1 | Angiopoietin-1 receptor (TEK, Homo sapiens, UniProt Q02763) | binding, competition with immobilised ligand | 1 µM | remaining binding | 60%
C=CC(=O)N1CCC(COCC(=O)N2CCN(c3nc(-c4cnc(N)nc4C(F)F)nc(N4CCOC[C@@H]4C)n3)CC2)CC1 | Protein kinase C eta type (PRKCH, Homo sapiens, UniProt P24723) | binding, competition with immobilised ligand | 1 µM | remaining binding | 100%
CC(=O)Nc1c(N)nc(SCC(=O)NN)[nH]c1=O | CDK2 with cyclin A2 | enzyme activity, inhibitor | 1 nM | inhibition | 8.32%
COc1cc(-c2cncc3c2CN(C)Cc2cc(N4CCNCC4)ccc2-3)cc(OC)c1OC | Vascular endothelial growth factor receptor 3 (FLT4, Homo sapiens, UniProt P35916) | enzyme activity, inhibitor | 1 µM | remaining activity | 86%
N=C(N)NCCC[C@H](NC(=O)[C@@H](CC1CCCCC1)NC(=O)[C@H](Cc1cscn1)NC(=O)CCc1ccccc1)C(=O)c1nc2ccccc2s1 | ST14 | enzyme activity, inhibitor | 0.1 µM | remaining activity | 95%
CC(=O)Nc1c(N)nc(SCC(=O)N/N=C/c2ccc([N+](=O)[O-])cc2)[nH]c1=O | CDK2 with cyclin A2 | enzyme activity, inhibitor | 1 nM | inhibition | 4.03%
